Screening results deposited in PubChem by Broad Institute.
PfHsp90 set2 = growth inhibition of yeast expressing Plasmodium Hsp90 | inhibition, % at 9.4 µM | S. cerevisiae expressing PfHsp90, BacTiter-Glo ATP, 48 h; yeast lacking PDR1 and PDR3 efflux regulators | actives 0.32% (n = 310,000);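 active = every replicate shows inhibition above about 80%, whatever the replicate mean, limit read from the data; inconclusive = mean inhibition reaches the set limit but some replicate falls short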
Beta apoptosis = blocks beta cell apoptosis; INS-1E cytokine-induced death, ATP luminescence, 48 h; percent of positive-control rescue, neutral wells zero; protection from apoptosis, % (no concentration beside the values); actives 0.8% (n = 300,000); AID 435005;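 active = Every replicate reaches about 75%, or at least half do and their mean reaches it too, limit read from the data; inconclusive = At least half of replicates reach the limit but their mean does not; inactive = Under half of replicates reach the limit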;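 also: higher means more ATP so stronger rescue from cytokine killing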
SKKanGAS inh = SKKanGAS growth inhibition | actives 1.3% (n = 300,000) | AID 1662 | inhibition, % at 7.5 µM | S. pyogenes SKKanGAS, kanamycin growth, BacTiter-Glo, 6 h;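 active = mean replicate score, as percent of positive control median, at least 50; inconclusive = mean below 50 but one replicate at or above 50; inactive = mean and every replicate below 50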;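 also: strain carries kanamycin resistance gene driven by streptokinase promoter and grows in 40 µg/ml kanamycin; loss of luminescence reflects streptokinase promoter inhibition or plain growth inhibition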
HIF act = HIF pathway transcriptional activation | U2OS HRE-luciferase reporter, luminescence; normalized: DMSO 0%, desferrioxamine 100% | activation, % at 7.5 µM (by protocol) | actives 0.32% (n = 300,000);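 active = mean activation of at least 10% of the iron chelator positive control signal, with at least half of replicates also reaching 10%; inconclusive = mean and replicate majority disagree about reaching 10%; inactive = mean and most replicates under 10%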
T cruzi repl = T. cruzi replication inhibition. inhibition, % (no concentration beside the values). T. cruzi beta-gal in NIH3T3, luminescence, 90 h. actives 1.4% (n = 300,000);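 active = mean inhibition across valid replicates above about 55%, limit read from the data; inconclusive = mean below that limit but half or more replicates reach it; inactive = mean below it, under half of replicates reach it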;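 also: signal also drops with host cell toxicity which is not excluded here; higher percent means less beta-gal luminescence so fewer parasites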
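Material: NIH/3T3 host cells with β-galactosidase reporter T. cruzi; Input: 5,000 host fibroblasts per well; Medium: DMEM, 2% fetal bovine serum; Compound: 50 nL DMSO compound solution per well; Schedule: 3 h host attachment, then at least 90 h co-culture; Detection: luminescent β-galactosidase signal after 60 min lysis.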
CSC inhib = blocks cancer stem cells | AID 2717 | cancer stem cell-like cells viability, luminescence | actives 1.1% (n = 300,000) | inhibition, % at 7.5 µM; in the data active = inhibition above about 75%; inconclusive = no clear call, values can overlap the other calls; tested in HMLE shEcad cells
Of the large screens only hits and unclear results are named; the others gave an inactive call. Most compounds without a hit are left out; they make up all but 3.6% or so of the library.

CCC(=O)NC(c1cccs1)c1cc(Cl)c2cccnc2c1O (centres undefined)	PfHsp90 set2 102, Beta apoptosis 99, SKKanGAS inh 66, HIF act 31, T cruzi repl 59, CSC inhib 119
CCN(CC)S(=O)(=O)c1cc(C(=O)Nc2cccnc2)ccc1Cl	none
O=[N+]([O-])c1cc(F)cc(F)c1Nc1ccc(F)cc1	none (no result: Beta apoptosis, SKKanGAS inh, HIF act, T cruzi repl, CSC inhib)
CCOc1ccc(-n2c(-c3ccc(Br)cc3)c[n+]3c2CCCCC3)cc1	Beta apoptosis 117.9, T cruzi repl 82.7
COc1ccc(C(=O)C2CCCN(C(=O)c3ccc4nccnc4c3)C2)c(C)c1 (centres undefined)	none
CC(C)C(=O)Nc1ccc(C(=O)NCc2cccnc2)cc1	Beta apoptosis 107
N#Cc1ccc(-c2ccc(OCC(O)CN3CCCCC3)cc2)cc1 (centres undefined)	T cruzi repl 61.9
CN1/C(=C\C(=O)CN2C(=O)NC3(CCCCCC3)C2=O)C(C)(C)c2ccccc21	Beta apoptosis 112.7
CC(OC(=O)c1cnccn1)C(=O)c1ccccc1 (centres undefined)	none (no result: Beta apoptosis)
O=C(NCc1ccccc1)C(=O)Nc1nc(C23CC4CC(CC(C4)C2)C3)cs1	SKKanGAS inh 101.6
O=C(Nc1ccc(C(=O)NCc2ccc(F)cc2)cc1)C1=CSCCO1	SKKanGAS inh 51 (no result: Beta apoptosis)
O=C(Nc1cccc2nsnc12)c1cccs1	none
COC(=O)/C(C#N)=C/c1c(N2CCN(Cc3ccc4c(c3)OCO4)CC2)nc2c(C)cccn2c1=O	HIF act 410
CC(C)[C@@H](C(=O)N[C@@H](Cc1ccccc1)C(=O)O)N1C(=O)N2CCc3c([nH]c4ccccc34)[C@@]2(C)C1=O	none (no result: Beta apoptosis)
CC(=O)c1ccc(C(=O)N2CCCC(CO)(Cc3ccccc3C)C2)s1 (centres undefined)	none (no result: Beta apoptosis, CSC inhib)
COc1ccc(S(=O)(=O)NCC(=O)N(CC(=O)NCc2ccco2)C2CCCC2)cc1	none
CN(C)CCNC(=O)C1CC(=O)N(c2ccc(F)c(Cl)c2)C1 (centres undefined)	none (no result: PfHsp90 set2)
CCN(CC)c1ccc(NC2=C(Cl)C(=O)c3ccccc3C2=O)cc1	CSC inhib 106 (no result: SKKanGAS inh, HIF act, T cruzi repl)
CCCCCCCCN1[C@@H](CC(=O)OCC)c2ccc(C(F)(F)F)cc2S1(=O)=O	T cruzi repl 61
CC(/C=C1\SC(=O)N(CC(=O)Nc2cccc(O)c2)C1=O)=C\c1ccccc1	CSC inhib 117.0 (no result: PfHsp90 set2)
COc1ccccc1NC(=O)COC(=O)c1[nH]c(=O)[nH]c(=O)c1N	none (no result: SKKanGAS inh, HIF act, T cruzi repl)
O=C(NCc1cn(-c2ccccc2)nc1-c1ccccc1)c1cc([N+](=O)[O-])cc([N+](=O)[O-])c1	T cruzi repl 61.5 (no result: PfHsp90 set2)
Cc1cc(C(C)(C)C)cc(C)c1CCNC(=O)c1c(C)noc1C	none (no result: Beta apoptosis, SKKanGAS inh, HIF act, T cruzi repl, CSC inhib)
NS(=O)(=O)c1ccc(-c2ccc(/C=C3\SC(=S)N(C4CCS(=O)(=O)C4)C3=O)o2)cc1 (centres undefined)	SKKanGAS inh 73
CNC(=O)/C(C#N)=C\c1cc(C)n(-c2ccc(N3CCOCC3)cc2)c1C	SKKanGAS inh 62
CCCCN(Cc1ccco1)C(=O)c1cc2c(=O)[nH]c3ccc(C)cc3c2s1	none
CCOc1ccc(NC(=O)C2CCN(S(=O)(=O)c3ccc4c(c3)N(C(C)=O)CCO4)CC2)cc1	HIF act 24.7
O=C(COC(=O)[C@H](Cc1ccccc1)NC(=O)c1cccs1)NC1CC1	none
CC(OC(=O)c1ccc(Cl)nc1)C(=O)NC1(C#N)CCCCC1 (centres undefined)	T cruzi repl inconclusive
O=C(NCc1cccnc1)c1ccc(NC(=O)c2ccc(Br)cc2)cc1	Beta apoptosis 140, CSC inhib 85
O=C(O)CCc1[nH]c2ccccc2c1Sc1ccccc1	none
CCOc1ccc(CN2CCCC(N3CCN(c4ccc(OC)cc4)CC3)C2)cc1 (centres undefined)	T cruzi repl 58.6
CCCCNc1c(-c2ccc(SC(C)CC)c(OC)c2)nc2ccc(Cl)cn12 (centres undefined)	none (no result: SKKanGAS inh, HIF act, T cruzi repl)
CCOc1ccc(N2C(=O)CC(Cc3ccc(Br)cc3)C2=O)cc1 (centres undefined)	none (no result: Beta apoptosis)
COc1cc(S(=O)(=O)N2CCCCCC2)c(OC)cc1Br	CSC inhib 79
Nc1n[nH]c(CO)n1	none
N=c1c2c(-c3ccccc3)c(-c3ccccc3)n(Cc3ccco3)c2ncn1Cc1ccccc1	Beta apoptosis 91.5, CSC inhib 110.1
CCn1c(=O)c(C(=O)Nc2ccccc2)c(O)c2ccccc21	none
COc1ccc(Nc2cnn(-c3nc4ccccc4s3)c(=O)c2Cl)cc1	PfHsp90 set2 95.8
COC(=O)c1ccc2c(c1)C(C)(C)C(/C=C/c1ccc(OC)c(OC)c1OC)=[N+]2C	Beta apoptosis 107 (no result: T cruzi repl)
CCCc1c(C(=O)NNc2ccc(C)cc2)cnn1-c1ccccc1	CSC inhib 93
CSc1nc(N)nc2c1ncn2CC(=O)N1CCN(Cc2c(C)cc(C)cc2C)CC1	Beta apoptosis 100 (no result: SKKanGAS inh, HIF act, T cruzi repl, CSC inhib)
COC(=O)CCSc1cc(NCCOC(C)=O)c([N+](=O)[O-])c2nonc12	none
[O-][N+]1=c2ccc(Nc3ccccc3)cc2=NC12CCCCC2	Beta apoptosis 106.7, CSC inhib 79.6
CCCOc1ccc(Cc2c(Cl)nc(SC)nc2OC)cc1	SKKanGAS inh 53.1
COC(=O)C(Cc1cnc(Cl)s1)(C(=O)OC)c1ccc([N+](=O)[O-])cc1[N+](=O)[O-]	T cruzi repl 57
Cc1cccc(C)c1OCCCCN1CCNCC1	none
O=C(NC1CCCCCC1)c1c2c(nc3ccccc13)CCN(Cc1ccccc1)C2	none
CCN(C1CCCCC1)S(=O)(=O)c1ccc(S(=O)(=O)N(CC(=O)Nc2ccccc2)C2CC2)cc1	T cruzi repl 55.4 (no result: CSC inhib)
C=C1C(=O)OC2C=C(CO)C3OC3C3OC3(C)CC(OC(=O)/C(=C/C)COC(C)=O)C12 (centres undefined)	none (no result: Beta apoptosis, SKKanGAS inh, HIF act, T cruzi repl, CSC inhib)
O=C(CCC1CCCN(c2ncccn2)C1)NCc1ccccc1F (centres undefined)	none
NC(=S)N/N=C/c1ccc(-c2ccc(SC(F)F)cc2)o1	T cruzi repl 72.0
C=CS(=O)(=O)c1ccc(Oc2ccc(S(=O)(=O)C=C)cc2)cc1	Beta apoptosis 106.3
COc1ccc(-c2ncccc2OC(=O)C23CC4CC(CC(C4)C2)C3)cc1	none
Cc1ccc(C(=O)NC2c3ccccc3-c3ccccc32)cc1	CSC inhib 82
Cc1cc(/C=C2\SC(=Nc3ccc(F)cc3)NC2=O)c(C)n1-c1ccc(S(N)(=O)=O)cc1	SKKanGAS inh 61
Cc1cc(C)c2nc(N(CCCN(C)C)C(=O)C3=COCCO3)sc2c1	none (no result: Beta apoptosis)
COc1ccc(CN(CCC(c2ccccc2)C2CCOC(C)(C)C2)C(C)=O)cc1 (centres undefined)	none
